This note sets out measurements from ChEMBL document CHEMBL1124122, “Protoberberine alkaloids as antimalarials” (J Med Chem, 1988).

Experiment [1] concerns Mus musculus. The experiment is described as follows: In vivo Mean survival time of Plasmodium berghei parasitized mice dosed at 40 mg/kg. It counts as functional. A digest of the protocol:
(§1)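 Mice infected with drug-sensitive Plasmodium berghei strain KBG 173. Result given as T − C: the mean survival time of treated mice beyond that of untreated infected controls. A compound counts as active when T − C is ≥ 6.2 days.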

Experiment [2] deals with Mus musculus. Description: In vivo Mean survival time of Plasmodium berghei parasitized mice dosed at 160 mg/kg. It counts as functional. The method in brief:
as §1

Experiment [3] deals with Plasmodium falciparum. Description: In vitro antimalarial activity against Plasmodium falciparum W2. The experiment is classed as functional, organism-based. The method in brief:
(§2)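 Parasite growth inhibition was read out as uptake of tritiated hypoxanthine.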

For experiment [4], the system named is Plasmodium falciparum. Description: (§3) In vitro antimalarial activity against Plasmodium falciparum D6. The experiment is classed as functional, organism-based. A digest of the protocol:
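Parasite growth inhibition read as uptake of tritiated hypoxanthine.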

The test system of experiment [5] is Mus musculus. The experiment is described as follows: In vivo Mean survival time of Plasmodium berghei parasitized mice dosed at 640 mg/kg. The experiment is classed as functional. The method in brief: as §1
For experiment [6], the system named is Mus musculus. Description: In vivo Mean survival time of Plasmodium berghei parasitized mice dosed at 160 mg/kg; Not active. The experiment is classed as functional, organism-based. Further details: dose 160 mg/kg. The method in brief:
(§4)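 Mice were infected with the drug-sensitive P. berghei strain KBG 173 and given the stated dose. T − C is the mean survival time of treated mice beyond that of untreated controls. A compound counts as active only if T − C is ≥ 6.2 days, and toxicity is flagged separately.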

In experiment [7] the test system is Plasmodium falciparum. The experiment is described as follows: In vitro antimalarial activity against Plasmodium falciparum D6. The experiment is classed as functional, organism-based. A digest of the protocol:
as §2

The test system of experiment [8] is Mus musculus. The experiment is described as follows: In vivo Mean survival time of Plasmodium berghei parasitized mice dosed at 640 mg/kg; Not active. The experiment is classed as functional, organism-based. Also on record: dose 640 mg/kg. The method in brief: as §4
Experiment [9] relates to Mus musculus. Description: In vivo Mean survival time of Plasmodium berghei parasitized mice dosed at 40 mg/kg; Not active. It counts as functional, organism-based. Further details: dose 40 mg/kg. A digest of the protocol: as §4
For experiment [10], the system named is Plasmodium falciparum. The description is as §3. The experiment is classed as functional, organism-based. The method in brief:
as §2
This is another data set of the same source.

The test system of experiment [11] is Mus musculus. The experiment is described as follows: In vivo Mean survival time of Plasmodium berghei parasitized mice dosed at 640 mg/kg; Toxic. The experiment is classed as functional, organism-based. Further details: dose 640 mg/kg. The method in brief: as §4
Experiment [12] deals with Mus musculus. The experiment is described as follows: In vivo Mean survival time of Plasmodium berghei parasitized mice dosed at 160 mg/kg; Toxic. It counts as functional, organism-based. Also on record: dose 160 mg/kg. A digest of the protocol:
as §4

Converted amounts (≈) assume the structure as drawn. The source made the active and inactive calls.

Turning to `COc1ccc2c(c1OC)C[N+]1([O-])CCc3cc4c(cc3C1C2)OCO4` (stereo not given), the T-C in experiment [1] amounted to 0 days; in [2], 0.2 days; in [5], 0 days. For the same compound, the IC50 worked out at 0.558 µg/mL (≈ 1.57 µM) in experiment [3] and 0.565 µg/mL (≈ 1.59 µM) in [4].

Regarding `COc1ccc2c(c1OC)C(C#N)N1CCc3cc4c(cc3C1=C2)OCO4` (stereo not given), the T-C result in [6], in experiment [8] and in experiment [9] was “inactive” throughout. The figures for the IC50 in experiment [7] and in experiment [3] were 0.101 µg/mL (≈ 0.279 µM) and 0.143 µg/mL (≈ 0.395 µM), respectively.

Turning to `COc1ccc2c(c1OC)C[N+]1(C)CCc3cc4c(cc3C1C2)OCO4.[I-]` (stereo not given), the T-C entry in experiment [6], in experiment [8] and in experiment [9] was “inactive” in each case. For the same compound, the figures for the IC50 in [3] and in [4] were 1.34 µg/mL and 0.97 µg/mL, respectively.

In the case of `COc1ccc2c(OC)c3[n+](cc2c1OC)CCc1cc2c(cc1-3)OCO2`, the IC50 in experiment [7] was 0.568 µg/mL; in experiment [3], 0.701 µg/mL. Further, the T-C was -0.2 days in experiment [1], -0.2 days in [2] and 0.2 days in [5].

Turning to `COc1ccc2cc3[n+](cc2c1OC)CCc1cc2c(cc1-3)OCO2.[Cl-]` [BERBERINE CHLORIDE], the results for the IC50 in [10] and in experiment [3] were 0.141 µg/mL and 0.148 µg/mL, respectively. Further, the T-C was 0.6 days in [1], 1 days in experiment [2] and “Toxic” in [11].

Consider `COc1ccc2c(c1OC)CN1CCc3cc4c(cc3[C@@H]1C2)OCO4` [CANADINE], for which the T-C in experiment [1] worked out at 0.1 days; in experiment [2], 0.1 days; in [5], 0.3 days. Further, the IC50 in experiment [3] stood at 1.74 µg/mL (≈ 5.12 µM); in experiment [4], 0.555 µg/mL (≈ 1.64 µM).

As for `COc1ccc2c(c1OC)CN1CCc3cc4c(cc3C1=C2)OCO4` [DIHYDROBERBERINE], the results for the T-C in experiment [1], in experiment [12] and in [11] were -0.2 days, “Toxic” and “Toxic”, respectively. Moreover, the figures for the IC50 in experiment [3] and in experiment [4] were 0.171 µg/mL (≈ 0.507 µM) and 0.12 µg/mL (≈ 0.356 µM), respectively.

Consider `COc1cc2c(cc1O)CC[n+]1cc3c(OC)c(OC)ccc3cc1-2.[Cl-]` [JATRORRHIZINE CHLORIDE], for which the T-C entry in experiment [6], in [8] and in experiment [9] was “inactive” throughout. Also, the figures for the IC50 in experiment [3] and in experiment [4] were 1.61 µg/mL and 0.422 µg/mL, respectively.

In the case of `COc1ccc2cc3n(c(=O)c2c1OC)CCc1cc2c(cc1-3)OCO2` [OXYBERBERINE], the IC50 in [7] amounted to 0.557 µg/mL (≈ 1.59 µM); in experiment [3], 2.01 µg/mL (≈ 5.71 µM). The T-C in experiment [1] was determined as 0.1 days; in experiment [2], 0.5 days; in [5] it was 0.3 days.

With `COc1cc2c(cc1OC)-c1cc3ccc(OC)c(OC)c3c[n+]1CC2.[Cl-]` [PALMATINE CHLORIDE], the IC50 was determined as 0.281 µg/mL in [7] and 0.163 µg/mL in [3]. Moreover, the T-C is 0.5 days in [1], “Toxic” in experiment [12] and “Toxic” in experiment [11].
